Measured values taken from ChEMBL document CHEMBL1145197 (J Med Chem, 2005).

The molecules below were run on Rattus norvegicus (assay: In vivo effective dose to produce antagonism of CB agonist (CP-55940) induced hypotension in rat). Details: not given.

Row | Structure (SMILES) | ED50 [mg/kg]
1 | O=C(NN1CCCCC1)c1cn(-c2ccc(Cl)cc2)c(-c2ccc(Cl)cc2Cl)n1 | 11.7
2 | O=C(NN1CCCCC1)c1nc(-c2ccc(Cl)cc2Cl)c(-c2ccc(Cl)cc2)s1 | > 30
3 | Cc1c(C(=O)NN2CCCCC2)nc(-c2ccc(Cl)cc2Cl)n1-c1ccc(Cl)cc1 | 2.4
4 | CCc1c(C(=O)NN2CCCCC2)nc(-c2ccc(Cl)cc2Cl)n1-c1ccc(Cl)cc1 | 15.8
5 | Cc1c(C(=O)NN2CCCCC2)nc(-c2ccc(Cl)cc2)n1-c1ccc(Cl)cc1Cl | > 30
6 | Cl.Cl.O=C(NN1CCCCC1)c1nc(-c2ccc(Cl)cc2Cl)n(-c2ccc(Cl)cc2)n1 | 23.6
7 | Cc1c(C(=O)NN2CCCCC2)nn(-c2ccc(Cl)cc2Cl)c1-c1ccc(Cl)cc1 [RIMONABANT] | 3.2

The molecules below were run against P-glycoprotein (ABCB1) (Homo sapiens, UniProt P08183) (assay: P-glycoprotein (Pgp) factor was expressed as the ratio ofthe bottom to top transport and top to bottom transport). Details: not told.
Assay type: functional

Chain of P-glycoprotein (ABCB1) (P08183 whole entry): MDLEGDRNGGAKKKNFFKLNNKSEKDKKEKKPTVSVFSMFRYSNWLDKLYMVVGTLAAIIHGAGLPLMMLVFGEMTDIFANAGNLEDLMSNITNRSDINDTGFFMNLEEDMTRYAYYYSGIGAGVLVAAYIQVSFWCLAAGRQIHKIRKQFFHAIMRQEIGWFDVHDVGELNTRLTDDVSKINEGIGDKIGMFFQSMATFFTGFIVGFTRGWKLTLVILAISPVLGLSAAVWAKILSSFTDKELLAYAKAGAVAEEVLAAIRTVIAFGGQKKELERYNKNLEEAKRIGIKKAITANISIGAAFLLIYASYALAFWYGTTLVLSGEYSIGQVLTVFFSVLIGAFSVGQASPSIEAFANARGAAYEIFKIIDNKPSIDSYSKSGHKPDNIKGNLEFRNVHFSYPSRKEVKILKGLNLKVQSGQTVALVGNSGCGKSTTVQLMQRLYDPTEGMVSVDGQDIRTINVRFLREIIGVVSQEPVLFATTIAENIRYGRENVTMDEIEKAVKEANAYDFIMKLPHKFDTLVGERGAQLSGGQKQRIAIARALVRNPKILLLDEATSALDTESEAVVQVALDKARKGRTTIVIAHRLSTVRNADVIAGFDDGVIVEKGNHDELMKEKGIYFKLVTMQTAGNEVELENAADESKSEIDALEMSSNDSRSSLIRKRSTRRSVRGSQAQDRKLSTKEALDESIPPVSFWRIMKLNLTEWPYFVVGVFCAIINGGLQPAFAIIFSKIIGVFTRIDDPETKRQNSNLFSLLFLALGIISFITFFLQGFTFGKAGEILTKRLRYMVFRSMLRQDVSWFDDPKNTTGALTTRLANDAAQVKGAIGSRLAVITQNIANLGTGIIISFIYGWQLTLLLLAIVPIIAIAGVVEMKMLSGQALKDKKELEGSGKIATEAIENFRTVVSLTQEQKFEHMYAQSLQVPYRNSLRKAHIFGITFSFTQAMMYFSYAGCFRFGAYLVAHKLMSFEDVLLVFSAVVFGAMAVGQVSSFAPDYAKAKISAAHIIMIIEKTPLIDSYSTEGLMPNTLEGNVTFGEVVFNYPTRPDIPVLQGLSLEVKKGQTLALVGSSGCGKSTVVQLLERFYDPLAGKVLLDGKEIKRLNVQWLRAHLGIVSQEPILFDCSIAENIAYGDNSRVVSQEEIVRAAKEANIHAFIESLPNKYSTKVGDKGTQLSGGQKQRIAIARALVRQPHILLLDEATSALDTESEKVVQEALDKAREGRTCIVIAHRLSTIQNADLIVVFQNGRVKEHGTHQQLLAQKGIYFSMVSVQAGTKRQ

Row | Structure (SMILES) | efflux ratio
8 | O=C(NN1CCCCC1)c1nc(-c2ccc(Cl)cc2Cl)c(-c2ccc(Cl)cc2)s1 | 1.7
9 | Cc1c(C(=O)NN2CCCCC2)nc(-c2ccc(Cl)cc2Cl)n1-c1ccc(Cl)cc1 | 1.2
10 | Cl.Cl.O=C(NN1CCCCC1)c1nc(-c2ccc(Cl)cc2Cl)n(-c2ccc(Cl)cc2)n1 | 1.5

Each molecule was assayed against T1, Cannabinoid receptor 1 (Homo sapiens, UniProt P21554) (assay: not given). Details: not given.
Assay type: cell-based, CHO

T1 sequence (P21554 whole entry): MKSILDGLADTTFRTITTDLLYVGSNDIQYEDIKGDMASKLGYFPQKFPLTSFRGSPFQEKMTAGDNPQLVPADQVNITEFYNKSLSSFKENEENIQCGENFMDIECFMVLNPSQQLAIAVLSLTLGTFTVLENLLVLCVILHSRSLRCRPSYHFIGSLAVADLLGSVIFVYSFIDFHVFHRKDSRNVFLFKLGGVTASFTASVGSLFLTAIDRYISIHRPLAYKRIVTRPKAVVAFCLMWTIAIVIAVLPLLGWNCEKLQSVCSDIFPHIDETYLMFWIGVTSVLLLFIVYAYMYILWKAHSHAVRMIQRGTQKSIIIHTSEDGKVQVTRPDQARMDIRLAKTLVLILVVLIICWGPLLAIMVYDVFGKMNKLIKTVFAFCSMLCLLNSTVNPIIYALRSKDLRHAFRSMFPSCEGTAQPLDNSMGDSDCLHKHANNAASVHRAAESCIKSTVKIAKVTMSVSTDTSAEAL

Row | Structure (SMILES) | Ki [nM]
11 | O=C(NN1CCCCC1)c1cn(-c2ccc(Cl)cc2)c(-c2ccc(Cl)cc2Cl)n1 | 23
12 | Cc1c(C(=O)NN2CCCCC2)nc(-c2ccc(Cl)cc2Cl)n1-c1ccc(C(F)(F)F)cc1 | 29
13 | Cc1c(C(=O)N2CCc3ccccc3C2)nc(-c2ccc(Cl)cc2Cl)n1-c1ccc(Cl)cc1 | 34
14 | Cc1c(C(=O)NN2CCCCC2)nc(-c2ccc(Cl)cc2Cl)n1-c1ccc(Br)cc1 | 60
15 | Cc1c(C(=O)NN2CCCCC2)nc(-c2ccc(Cl)cc2Cl)n1-c1ccc(F)cc1 | 52
16 | COc1ccc(-n2c(-c3ccc(Cl)cc3Cl)nc(C(=O)NN3CCCCC3)c2C)cc1 | 106
17 | Cc1c(C(=O)NN2CCCCCC2)nc(-c2ccc(Cl)cc2Cl)n1-c1ccc(Cl)cc1 | 64
18 | Cc1c(C(=O)NC2CCCCC2)nc(-c2ccc(Cl)cc2Cl)n1-c1ccc(Cl)cc1 | 35
19 | Cc1c(C(=O)NC2CCCCCC2)nc(-c2ccc(Cl)cc2Cl)n1-c1ccc(Cl)cc1 | 35
20 | Cc1c(C(=O)N[C@H]2CC[C@H](O)CC2)nc(-c2ccc(Cl)cc2Cl)n1-c1ccc(Cl)cc1 | 399
21 | Cc1c(C(=O)NC2CC3CCC2C3)nc(-c2ccc(Cl)cc2Cl)n1-c1ccc(Cl)cc1 (stereo not given) | 19
22 | O=C(NN1CCCCC1)c1nc(-c2ccc(Cl)cc2Cl)c(-c2ccc(Cl)cc2)s1 | 227
23 | O=C(NN1CCCCC1)c1nc(-c2ccc(Cl)cc2)c(-c2ccc(Cl)cc2Cl)s1 | > 1000
24 | O=C(NN1CCCCC1)c1nc(-c2ccc(Cl)cc2Cl)n(-c2ccc(Cl)cc2)c1CF | 36
25 | Cc1c(C(=O)OC(C)(C)C)nc(-c2ccc(Cl)cc2Cl)n1-c1ccc(Cl)cc1 | 94
26 | Cc1c(C(=O)NCc2ccc(C(F)(F)F)cc2)nc(-c2ccc(Cl)cc2Cl)n1-c1ccc(Cl)cc1 | 171
27 | Cc1c(C(=O)NOC(C)(C)C)nc(-c2ccc(Cl)cc2Cl)n1-c1ccc(Cl)cc1 | 333
28 | Cc1c(C(=O)NN2CCOCC2)nc(-c2ccc(Cl)cc2Cl)n1-c1ccc(Cl)cc1 | 197
29 | Cc1c(C(=O)NC2CCCC2)nc(-c2ccc(Cl)cc2Cl)n1-c1ccc(Cl)cc1 | 33
30 | N#Cc1c(C(=O)NN2CCCCC2)nc(-c2ccc(Cl)cc2Cl)n1-c1ccc(Cl)cc1 | 30
31 | Cc1c(C(=O)NN2CCCC2)nc(-c2ccc(Cl)cc2Cl)n1-c1ccc(Cl)cc1 | 27
32 | CCN(CC)C(=O)c1nc(-c2ccc(Cl)cc2Cl)n(-c2ccc(Cl)cc2)c1C | 828
33 | Cc1c(C(=O)NN2CC3CCCC3C2)nc(-c2ccc(Cl)cc2Cl)n1-c1ccc(Cl)cc1 (stereo not given) | 40
34 | CCc1c(C(=O)NN2CCCCC2)nc(-c2ccc(Cl)cc2Cl)n1-c1ccc(Cl)cc1 | 14
35 | O=C(NN1CCCCC1)c1nc(-c2ccc(Cl)cc2Cl)n(-c2ccc(Cl)cc2)c1Br | 23
36 | O=C(NN1CCCCC1)c1nc(-c2ccc(Cl)cc2Cl)n(-c2ccc(Cl)cc2)c1Cl | 27
37 | Cc1c(C(=O)NN2CCCCC2)nc(-c2ccc(Cl)cc2)n1-c1ccc(Cl)cc1Cl | 403
38 | O=C(NN1CCCCC1)c1nc(-c2ccc(Cl)cc2)n(-c2ccc(Cl)cc2Cl)n1 | 382
39 | Cl.Cl.O=C(NN1CCCCC1)c1nc(-c2ccc(Cl)cc2Cl)n(-c2ccc(Cl)cc2)n1 | 356

The molecules below were run against ATP-dependent translocase ABCB1 (Homo sapiens, UniProt P08183) (assay: Membrane passage was expressed as mean percentage of compound transported from bottom to top and from top to bottom at 3 hr after adding the compound). Details: not given.
Assay type: functional

Chain of ATP-dependent translocase ABCB1 (P08183 whole entry): as the sequence (P08183 whole entry) above

Row | Structure (SMILES) | Transport [%]
40 | O=C(NN1CCCCC1)c1nc(-c2ccc(Cl)cc2Cl)c(-c2ccc(Cl)cc2)s1 | 8.3
41 | Cc1c(C(=O)NN2CCCCC2)nc(-c2ccc(Cl)cc2Cl)n1-c1ccc(Cl)cc1 | 24.2
42 | Cl.Cl.O=C(NN1CCCCC1)c1nc(-c2ccc(Cl)cc2Cl)n(-c2ccc(Cl)cc2)n1 | 28.3
43 | Cc1c(C(=O)NN2CCCCC2)nn(-c2ccc(Cl)cc2Cl)c1-c1ccc(Cl)cc1 [RIMONABANT] | 17.2

Each molecule was assayed against Cannabinoid receptor 2 (Homo sapiens, UniProt P34972) (assay: In vitro displacement of CP-55940 binding to human CB2 receptor expressed in CHO cells). Details: not given.
Assay type: cell-based
Outline: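 Radioligand binding on CHO cells stably expressing recombinant human CB2 receptor; affinity given as Ki (nM).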

Chain of Cannabinoid receptor 2 (P34972 whole entry): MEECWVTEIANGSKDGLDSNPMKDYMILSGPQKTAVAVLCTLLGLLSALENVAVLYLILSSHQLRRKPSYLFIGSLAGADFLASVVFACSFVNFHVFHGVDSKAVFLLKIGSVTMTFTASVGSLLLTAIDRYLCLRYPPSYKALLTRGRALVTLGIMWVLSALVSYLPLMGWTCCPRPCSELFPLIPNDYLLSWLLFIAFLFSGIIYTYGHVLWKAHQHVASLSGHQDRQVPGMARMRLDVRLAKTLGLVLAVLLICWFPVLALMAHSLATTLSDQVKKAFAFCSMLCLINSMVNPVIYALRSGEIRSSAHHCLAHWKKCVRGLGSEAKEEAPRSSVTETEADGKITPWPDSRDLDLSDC

Row | Structure (SMILES) | Ki [nM]
44 | O=C(NN1CCCCC1)c1cn(-c2ccc(Cl)cc2)c(-c2ccc(Cl)cc2Cl)n1 | 542
45 | Cc1c(C(=O)N2CCC(O)CC2)nc(-c2ccc(Cl)cc2Cl)n1-c1ccc(Cl)cc1 | 3960
46 | Cc1c(C(=O)NN2CCCCC2)nc(-c2ccc(Cl)cc2Cl)n1-c1ccc(C(F)(F)F)cc1 | 634
47 | Cc1c(C(=O)N2CCc3ccccc3C2)nc(-c2ccc(Cl)cc2Cl)n1-c1ccc(Cl)cc1 | 696
48 | Cc1c(C(=O)NN2CCCCC2)nc(-c2ccc(Cl)cc2Cl)n1-c1ccc(Br)cc1 | 489
49 | Cc1c(C(=O)NN2CCCCC2)nc(-c2ccc(Cl)cc2Cl)n1-c1ccc(F)cc1 | 765
50 | COc1ccc(-n2c(-c3ccc(Cl)cc3Cl)nc(C(=O)NN3CCCCC3)c2C)cc1 | 326
51 | Cc1c(C(=O)NN2CCCCCC2)nc(-c2ccc(Cl)cc2Cl)n1-c1ccc(Cl)cc1 | 505
52 | Cc1c(C(=O)NC2CCCCC2)nc(-c2ccc(Cl)cc2Cl)n1-c1ccc(Cl)cc1 | 160
53 | Cc1c(C(=O)NC2CCCCCC2)nc(-c2ccc(Cl)cc2Cl)n1-c1ccc(Cl)cc1 | 349
54 | Cc1c(C(=O)N[C@H]2CC[C@H](O)CC2)nc(-c2ccc(Cl)cc2Cl)n1-c1ccc(Cl)cc1 | 3470
55 | Cc1c(C(=O)NC2CC3CCC2C3)nc(-c2ccc(Cl)cc2Cl)n1-c1ccc(Cl)cc1 (stereo not given) | 54
56 | O=C(NN1CCCCC1)c1nc(-c2ccc(Cl)cc2Cl)c(-c2ccc(Cl)cc2)s1 | 5840
57 | O=C(NN1CCCCC1)c1nc(-c2ccc(Cl)cc2)c(-c2ccc(Cl)cc2Cl)s1 | 4670
58 | O=C(NN1CCCCC1)c1nc(-c2ccc(Cl)cc2Cl)n(-c2ccc(Cl)cc2)c1CF | 906
59 | Cc1c(C(=O)OC(C)(C)C)nc(-c2ccc(Cl)cc2Cl)n1-c1ccc(Cl)cc1 | 815

Row | Structure (SMILES) | Ki [nM]
60 | Cc1c(C(=O)NCc2ccc(C(F)(F)F)cc2)nc(-c2ccc(Cl)cc2Cl)n1-c1ccc(Cl)cc1 | 1980
61 | Cc1c(C(=O)NOC(C)(C)C)nc(-c2ccc(Cl)cc2Cl)n1-c1ccc(Cl)cc1 | 242
62 | Cc1c(C(=O)NN2CCOCC2)nc(-c2ccc(Cl)cc2Cl)n1-c1ccc(Cl)cc1 | 3300
63 | Cc1c(C(=O)NC2CCCC2)nc(-c2ccc(Cl)cc2Cl)n1-c1ccc(Cl)cc1 | 357
64 | Cc1c(C(=O)NN2CCCCC2)nc(-c2ccc(Cl)cc2Cl)n1-c1ccc(Cl)cn1 | 758
65 | Cc1c(C(=O)NN2CCCCC2)nc(-c2ccc(Cl)cc2Cl)n1-c1ccc(Cl)cc1 | 608
66 | N#Cc1c(C(=O)NN2CCCCC2)nc(-c2ccc(Cl)cc2Cl)n1-c1ccc(Cl)cc1 | 1590
67 | Cc1c(C(=O)NN2CCCC2)nc(-c2ccc(Cl)cc2Cl)n1-c1ccc(Cl)cc1 | 774
68 | CCN(CC)C(=O)c1nc(-c2ccc(Cl)cc2Cl)n(-c2ccc(Cl)cc2)c1C | 2520
69 | Cc1c(C(=O)NN2CC3CCCC3C2)nc(-c2ccc(Cl)cc2Cl)n1-c1ccc(Cl)cc1 (stereo not given) | 1410
70 | CCc1c(C(=O)NN2CCCCC2)nc(-c2ccc(Cl)cc2Cl)n1-c1ccc(Cl)cc1 | 430
71 | O=C(NN1CCCCC1)c1nc(-c2ccc(Cl)cc2Cl)n(-c2ccc(Cl)cc2)c1Br | 746
72 | O=C(NN1CCCCC1)c1nc(-c2ccc(Cl)cc2Cl)n(-c2ccc(Cl)cc2)c1Cl | 823
73 | Cc1c(C(=O)NN2CCCCC2)nc(-c2ccc(Cl)cc2)n1-c1ccc(Cl)cc1Cl | 208
74 | O=C(NN1CCCCC1)c1nc(-c2ccc(Cl)cc2)n(-c2ccc(Cl)cc2Cl)n1 | 5440
75 | Cl.Cl.O=C(NN1CCCCC1)c1nc(-c2ccc(Cl)cc2Cl)n(-c2ccc(Cl)cc2)n1 | 3560

What follows are molecules tested against T1, Cannabinoid receptor 1 (assay: In vitro cannabinoid receptor 1 antagonism of [3H]arachidonic acid release by CHO cells). Details: read-out: pA2 (converted).
Assay type: functional, cell-based

Row | Structure (SMILES) | Kb [nM]
76 | Cc1c(C(=O)NN2CCCCC2)nc(-c2ccc(Cl)cc2Cl)n1-c1ccc(C(F)(F)F)cc1 | 2.51
77 | Cc1c(C(=O)NN2CCCCC2)nc(-c2ccc(Cl)cc2Cl)n1-c1ccc(Br)cc1 | 3.16
78 | COc1ccc(-n2c(-c3ccc(Cl)cc3Cl)nc(C(=O)NN3CCCCC3)c2C)cc1 | 2
79 | Cc1c(C(=O)NN2CCCCCC2)nc(-c2ccc(Cl)cc2Cl)n1-c1ccc(Cl)cc1 | 2
80 | Cc1c(C(=O)NC2CCCCC2)nc(-c2ccc(Cl)cc2Cl)n1-c1ccc(Cl)cc1 | 0.794
81 | Cc1c(C(=O)N[C@H]2CC[C@H](O)CC2)nc(-c2ccc(Cl)cc2Cl)n1-c1ccc(Cl)cc1 | 50.1
82 | Cc1c(C(=O)NC2CC3CCC2C3)nc(-c2ccc(Cl)cc2Cl)n1-c1ccc(Cl)cc1 (stereo not given) | 0.794
83 | O=C(NN1CCCCC1)c1nc(-c2ccc(Cl)cc2Cl)c(-c2ccc(Cl)cc2)s1 | 7.94
84 | O=C(NN1CCCCC1)c1nc(-c2ccc(Cl)cc2)c(-c2ccc(Cl)cc2Cl)s1 | 63.1
85 | O=C(NN1CCCCC1)c1nc(-c2ccc(Cl)cc2Cl)n(-c2ccc(Cl)cc2)c1CF | 1.26
86 | Cc1c(C(=O)OC(C)(C)C)nc(-c2ccc(Cl)cc2Cl)n1-c1ccc(Cl)cc1 | 2.51
87 | Cc1c(C(=O)NOC(C)(C)C)nc(-c2ccc(Cl)cc2Cl)n1-c1ccc(Cl)cc1 | 6.31
88 | Cc1c(C(=O)NN2CCCCC2)nc(-c2ccc(Cl)cc2Cl)n1-c1ccc(Cl)cc1 | 2.51
89 | CCN(CC)C(=O)c1nc(-c2ccc(Cl)cc2Cl)n(-c2ccc(Cl)cc2)c1C | 39.8
90 | CCc1c(C(=O)NN2CCCCC2)nc(-c2ccc(Cl)cc2Cl)n1-c1ccc(Cl)cc1 | 1
91 | O=C(NN1CCCCC1)c1nc(-c2ccc(Cl)cc2Cl)n(-c2ccc(Cl)cc2)c1Br | 3.98
92 | O=C(NN1CCCCC1)c1nc(-c2ccc(Cl)cc2Cl)n(-c2ccc(Cl)cc2)c1Cl | 3.16
93 | Cc1c(C(=O)NN2CCCCC2)nc(-c2ccc(Cl)cc2)n1-c1ccc(Cl)cc1Cl | 20
94 | O=C(NN1CCCCC1)c1nc(-c2ccc(Cl)cc2)n(-c2ccc(Cl)cc2Cl)n1 | 25.1
95 | Cl.Cl.O=C(NN1CCCCC1)c1nc(-c2ccc(Cl)cc2Cl)n(-c2ccc(Cl)cc2)n1 | 5.01

The molecules below were run on Mus musculus (assay: In vivo effective dose to produce antagonism of CB agonist (WIN-55212) induced hypothermia in mouse). Details: not given.

Row | Structure (SMILES) | LED [mg/kg]
96 | O=C(NN1CCCCC1)c1cn(-c2ccc(Cl)cc2)c(-c2ccc(Cl)cc2Cl)n1 | >30
97 | Cc1c(C(=O)NN2CCCCC2)nc(-c2ccc(Cl)cc2Cl)n1-c1ccc(Cl)cc1 | 10
98 | CCc1c(C(=O)NN2CCCCC2)nc(-c2ccc(Cl)cc2Cl)n1-c1ccc(Cl)cc1 | 30
99 | Cl.Cl.O=C(NN1CCCCC1)c1nc(-c2ccc(Cl)cc2Cl)n(-c2ccc(Cl)cc2)n1 | >30
100 | Cc1c(C(=O)NN2CCCCC2)nn(-c2ccc(Cl)cc2Cl)c1-c1ccc(Cl)cc1 [RIMONABANT] | 3
